Compound activity: PubChem BioAssay, several laboratories
HUVEC inhibit – blocks proliferation of human endothelial cells. HUVEC proliferation, CellTiter-Glo luminescence, 72 h; stronger effect = lower value. viability, % at 10 µM (by protocol). 86,000 tested, 1.1% active. AID 648;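 active means viability at or below 30%; inactive means viability above 30%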;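 further: 100% = median luminescence of DMSO-only cell control wells on each plate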
Phagocyt inh – blocks phagocytosis by macrophages. 110,000 tested, 0.07% active. AID 1029. J774A.1 macrophage IgG-bead phagocytosis, imaging. inhibition, % at 5 µM;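 active means inhibition above the mean of the plate negative controls plus 5 SD, cut at about 13% in these data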;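 further: phagocytic index as fraction of beads internalized from green versus red external bead signal; plate controls were DMSO negative control for no effect and cytochalasin-D positive control for full effect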
Lung fibro prol – blocks proliferation of human lung fibroblasts | LL 47 human lung fibroblast viability, ATP luminescence; stronger effect = lower value | viability, % at 10 µM | 85,000 tested, 1.1% active;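 active means viability at or below 50% in the single dose screen; inactive means viability above 50%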;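 further: compound exposure lasted 72 h before the ATP readout; 100% = median luminescence of untreated cell-only wells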
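Material: Human LL 47 lung fibroblast cells | Input: 1,150 cells/well | Buffer or medium: IMEM plus 15% FBS | Compound dosing: 0.1% DMSO in all compound wells | Times: Overnight cell rest, 72 h compound treatment at 37 °C | Signal: CellTiter-Glo luminescence measuring cellular ATP | Measure: % viability versus median cells-only luminescence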
HCT116 bCat-KO – beta-catenin-lacking colon tumor cell growth suppression. 140,000 tested, 1.5% active. HCT116 beta-catenin knockout viability, CellTiter-Glo, 60 h; stronger effect = lower value. viability, % at 10 µM. AID 818;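 active means viability at or under a set limit, the compound median less 4 SD, cut at about 6% in these data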;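 further: 0% = Hyamine 1622 control at 20 µM and 100% = untreated cell control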
H69AR growth 86K – growth inhibitors of human H69AR lung tumor cells; 85,000 tested, 6% active; H69AR lung tumor viability, ATP luminescence, 72 h; stronger effect = lower value; viability, % at 10 µM;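 active means viability at or below 40%; inactive means viability above 40%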;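 further: multidrug resistant small cell line overexpressing MRP-1 efflux transporter; 100% = mean luminescence of untreated control wells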
HCT116 PTEN-null – PTEN-deleted cell growth suppression. 140,000 tested, 1.2% active. AID 827. viability, % at 10 µM. HCT116 PTEN-null viability, CellTiter-Glo, 60 h; stronger effect = lower value;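 active means viability at or below a set limit, 4 SD under the median of all tested compounds, cut at about 3.7% in these data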;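 further: PTEN knockout HCT116 line with beta catenin targeted HCT116 as companion control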
* marks the source's active call; other numbers are inactive results; . = no result given. The full list was thinned out, with hits kept by preference.

SMILES | HUVEC inhibit | Phagocyt inh | Lung fibro prol | HCT116 bCat-KO | H69AR growth 86K | HCT116 PTEN-null
Cc1nc2ccc(NS(=O)(=O)c3ccc(C)c(C)c3)cc2s1 | . | -1 | . | 27 | . | 34
Cc1ccc(-c2cc(C(=O)N3CCN(c4ncccn4)CC3)c3ccccc3n2)cc1 | 71 | 3 | . | 48 | 11* | 39
CCN(CC)c1ccc(-c2nn3c(-c4ccccc4OC)nnc3s2)cc1 | 12* | 4 | 38* | 3.3* | 12* | 2.1*
Cc1cccc(Nc2nc(N3CCCC3)nc(N3CCCC3)n2)c1 | 90 | -1 | 90 | 56 | 82 | 59
CCCSc1nc(C)c(-c2csc(C(C#N)=C3CCCC3)n2)cc1C#N | 111 | 1 | . | 85 | 94 | 95
COc1ccc(-c2cc(C#N)nc(N3CCNCC3)n2)cc1 | 51 | 0 | 2.0* | 0.6* | 1.4* | 0.4*
CN(C)c1cccc(C(=O)Nc2cccc(F)c2)c1 | 85 | 0 | 100 | 72 | 83 | 73
CCCN1C/C(=C/c2cccc([N+](=O)[O-])c2)C(=O)/C(=C/c2cccc([N+](=O)[O-])c2)C1 | . | 2 | . | 2.6* | . | 2.0*
Cn1c2ccccc2c(=O)c2c(=O)n(C3CCCCC3)c(-c3ccco3)nc21 | . | . | . | 4.1* | . | 3.4*
O=C(/C=C/c1ccoc1)c1ccccc1O | . | -1 | . | 78 | . | 78
Cc1cccc(NC(=O)CSc2nnc([C@@H]3CCCN3C(=O)OC(C)(C)C)o2)c1C | 76 | -3 | 91 | 97 | 1.4* | 99
O=C(COc1ccccc1-c1ccccc1)NCc1cccc(Cl)c1 | . | -2 | . | 92 | . | 83
CC(=O)N1CCN(CCN=CC2=C(O)CC(c3cccs3)CC2=O)CC1 (centres undefined) | 93 | -1 | 106 | 96 | 100 | 102
COc1ccc(-c2nnc(SCC(=O)c3ccc[nH]3)o2)cc1 | . | 4 | . | 96 | . | 93
O=c1cc(/C=C/c2ccccc2)oc2ccccc12 | . | -2 | . | 57 | . | 50
CCCCCCc1cc2cc(S(=O)(=O)c3ccc(F)cc3)c(=O)oc2cc1O | . | 0 | . | 93 | . | 82
CCOC(=O)/C=C/C(=O)Nc1ccccc1-c1ccccc1NC(=O)/C=C/C(=O)OCC | . | -12 | . | 3.9* | . | 2.0*
COCCN1C(=O)C(CC(=O)Nc2ccc(C(C)=O)cc2)SC1=Nc1ccccc1 (centres undefined) | . | 0 | . | 89 | . | 81
Cc1nc(NC2=NCN(CCc3ccccc3)CN2)nc2c(C)cccc12 | 1.7* | . | 32* | . | 5.5* | .
COc1ccc(OCc2nc(N)nc(Nc3ccccc3OC)n2)cc1 | 95 | . | 77 | 76 | 2.2* | 86
Cc1nn(Cc2c(F)c(F)c(F)c(F)c2F)c(C)c1NC(=O)c1ccc(COc2ccc(Cl)cc2Cl)o1 | . | 3 | . | 4.7* | . | 14
Cc1cnc(C(=O)OCC(=O)Nc2oc(-c3ccccc3)c(-c3ccccc3)c2C#N)cn1 | 98 | -1 | 71 | 99 | 34* | 96
COc1cccc2sc(Nc3nnc(-c4ccc(F)cc4)o3)nc12 | 2.9* | -1 | 62 | 13 | 35* | 15
Cc1c(C(=O)C(=O)N2CCCc3ccccc32)c2ccccc2n1C | . | . | . | 25 | . | 20
COC(=O)c1ccc(NC(=O)C2CC(=O)N(c3ccc(C)cc3)C2)cc1 (centres undefined) | 100 | . | 100 | 99 | 84 | 104
SMILES | HUVEC inhibit | Phagocyt inh | Lung fibro prol | HCT116 bCat-KO | H69AR growth 86K | HCT116 PTEN-null
CCOc1ccc(S(=O)(=O)N2c3ccccc3CC2C)cc1 (centres undefined) | 48 | 3 | 52 | 13 | 25* | 13
O=C(CN1C(=O)S/C(=C/c2cc(Br)cs2)C1=O)N1CCOCC1 | . | -4 | . | 95 | . | 103
CCOC(=O)Cn1c(=O)c(-c2ccccc2NCc2ccccc2)nc2ccccc21 | 57 | . | 74 | . | 28* | .
CCCCc1c(C)c(C#N)c2nc3ccccc3n2c1Cl | . | 1 | . | 1.3* | . | 1.1*
COC(=O)c1cc(=O)n(Cc2ccc(OC)c(OC)c2)c(=Nc2ccc(F)cc2)s1 | 17* | . | 12* | 2.0* | 1.9* | 2.0*
O=C1C(Nc2ccccc2)=C/C(=N/S(=O)(=O)c2cccs2)c2ccccc21 | . | -5 | . | 2.0* | . | 1.7*
COC(=O)c1ccccc1NC(=O)C1CC(=O)N(c2ccc(C)cc2)C1 (centres undefined) | 76 | 1 | 96 | 66 | 35* | 58
COc1ccc(OCC(=O)NNC(=O)c2cccc(S(=O)(=O)N(C)C)c2)cc1 | . | -9 | . | 96 | . | 101
CCOC(=O)c1[nH]c(C)c(C(=O)OC(C)C(=O)Nc2ncc(Cl)cc2Cl)c1C (centres undefined) | 79 | 3 | 96 | 52 | 26* | 42
COc1cccc(NC(=O)c2nnn(CCc3ccccc3)c2N)c1 | 59 | 0 | 86 | 59 | 32* | 56
Clc1ccc2[nH]c3c(c2c1)CCc1cn[nH]c1-3 | 46 | 3 | 94 | 71 | 22* | 72
Cc1ccccc1OC1C(=O)N(Cc2ccc3c(c2)OCO3)C1c1sccc1C (centres undefined) | . | . | . | 30 | . | 27
Cc1ccc(/C(O)=C/C(=O)C(=O)NNC(=O)C(O)(c2ccccc2)c2ccccc2)cc1 | 78 | . | 112 | 92 | 11* | 102
COc1ccccc1N/C(=N/S(=O)(=O)c1ccc(C)cc1)c1ccc(Cl)cc1 | . | . | . | 80 | . | 67
Cc1cc(N2CCN(C(=O)c3ccco3)CC2)n2ncc(-c3ccccc3)c2n1 | 84 | 0 | 94 | 55 | 27* | 42
CCOC(=O)C(O)(CCC(O)(C(=O)OCC)C(=O)OCC)C(=O)OCC | 100 | 0 | 111 | 99 | 104 | 95
O=C(Nc1nnc(-c2cccs2)o1)c1cccc(Oc2ccccc2)c1 | 61 | 1 | 88 | 19 | 39* | 10
COc1ccc(C(=O)/C=C\N2CCOCC2)cc1 | 95 | 3 | 103 | 84 | 91 | 90
COC(=O)c1ccc(-c2ncc(-c3cccc4ccccc34)o2)cc1 | 111 | . | 109 | 105 | 36* | 101
Cn1c(=O)c2cc(NC(=O)c3ccccc3Cl)c(=O)oc2n(C)c1=O | 101 | 0 | 101 | 108 | 89 | 103
Cc1cccc(C)c1OCC(O)CNC(C)(C)C (centres undefined) | 102 | . | 99 | 92 | 82 | 111
O=C(NCc1ccccc1F)C1CCCN1C(=O)NCc1ccccc1 (centres undefined) | 95 | 0 | 101 | 108 | 97 | 105
Cc1ccc(-c2nn3c(-c4ccco4)nnc3c3ccccc23)cc1S(=O)(=O)NCC1CCCO1 (centres undefined) | 72 | -1 | 89 | 69 | 16* | 45
CN(C)C=NC(=O)c1ccc(N2CCN(c3ncc(C(F)(F)F)cc3Cl)CC2)cc1 | 95 | 1 | 93 | 45 | 47 | 32
COC(CN1C(=O)C(O)=C(C(C)=O)C1c1ccccn1)OC (centres undefined) | 100 | 0 | 97 | 87 | 101 | 102
Cc1ccc(C)c(N2CCN(C(=O)COc3cc(=O)n(C)c4ccccc34)CC2)c1 | 95 | -2 | 107 | 82 | 65 | 66
